Screens from PubChem BioAssay.
N-glyco inh: increase of ERlucT glycosylation luciferase signal, primary screen, N-linked glycosylation inhibitor project, D54 ERlucT cells, luminescence, set 2 | D54 ERlucT glycosylation luciferase reporter, 24 h; percent of 100 nM tunicamycin response | reporter increase, % at 12.5 µM | actives 0.23% (n = 360,000);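 active means mean luciferase reporter signal, scaled so untreated is 0 and the glycosylation-blocking control 100, at or above a set limit in every replicate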;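 further: luciferase carries N-glycosylation sites so blocking glycosylation raises the light; 0% = median of neutral control wells and 100% = median of 100 nM tunicamycin wells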
Rtt109 Vps75: inhibitors of C. albicans Rtt109/Vps75 HAT, primary screen, biochemical, ThioGlo CoA-SH fluorescence, plate reader; purified Rtt109/Vps75, 4 h; inhibition, % at 34.9 µM; actives 0.16% (n = 330,000);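 active means inhibition of at least 50% in every replicate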
PglD inh: C. jejuni PglD acetyltransferase inhibitors, primary screen, biochemical, DTNB colorimetric, single point; purified PglD enzyme, DTNB colorimetric CoA detection; actives 0.098% (n = 360,000); UDP-N-acetylbacillosamine N-acetyltransferase PglD (Campylobacter jejuni); inhibition, % at 12.5 µM; in the data active means inhibition above about 16%, passing the limit was not always enough
SR-BI DiI-HDL act: activators of SR-BI mediated DiI-HDL uptake, primary screen, ldlA[mSR-BI] CHO cells, DiI fluorescence | 3 h; 100 = double the neutral-control signal | activation, % at 12.5 µM | actives 0.096% (n = 320,000);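 active means mean replicate activation of at least 60% and every replicate at or above 60%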;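 further: 0% = median plate neutral-control signal and 100% = twice that signal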
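material = CHO ldlA[mSR-BI] cells | medium = Ham's F12 with 0.5% BSA, HEPES 25 mM, pH 7.4 | reagent = fluorescent DiI-HDL, 10 µg/mL final | compound dosing = single-point compound dose | incubation = 3 h, 37 °C | measured by = bottom-read fluorescence, 550/595 nm | measure = HDL uptake via cellular fluorescence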
SR-BI DiI inh: inhibitors of SR-BI mediated HDL lipid uptake, primary screen, ldlA[mSR-BI] cells, fluorescence, single point; ldlA[mSR-BI] CHO cells, DiI-HDL uptake fluorescence, 3 h; Scavenger receptor class B member 1 (Mus musculus), Q61009; actives 0.96% (n = 320,000); inhibition, % at 12.5 µM;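 active means mean replicate inhibition of at least 70% and a set share of replicates each scoring 70 or more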;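 further: 0% = median of neutral control wells and 100% = median of positive control wells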
Target sequence (Q61009 whole entry, looked up): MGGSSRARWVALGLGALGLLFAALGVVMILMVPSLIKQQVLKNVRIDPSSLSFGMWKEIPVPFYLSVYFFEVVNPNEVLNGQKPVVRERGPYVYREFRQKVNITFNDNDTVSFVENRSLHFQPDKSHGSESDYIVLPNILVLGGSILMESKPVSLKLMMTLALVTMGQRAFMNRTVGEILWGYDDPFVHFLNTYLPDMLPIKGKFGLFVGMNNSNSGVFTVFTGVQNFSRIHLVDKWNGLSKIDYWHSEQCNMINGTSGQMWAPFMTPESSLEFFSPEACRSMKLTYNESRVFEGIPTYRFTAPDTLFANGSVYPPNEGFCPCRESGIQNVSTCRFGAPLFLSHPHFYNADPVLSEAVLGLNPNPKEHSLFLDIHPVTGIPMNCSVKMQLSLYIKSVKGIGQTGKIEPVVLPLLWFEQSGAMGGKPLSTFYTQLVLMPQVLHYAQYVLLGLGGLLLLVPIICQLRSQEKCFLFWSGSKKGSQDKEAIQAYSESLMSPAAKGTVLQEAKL
HIV Env fusion: inhibitors of HIV-1 Env-driven cell-cell fusion, primary screen, HeLa-JRFL effector, CEM21 target cells, luciferase. actives 1.1% (n = 360,000). inhibition, % at 12.3 µM;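 active means mean replicate inhibition score of at least 50 and every replicate individually at or above 50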;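 further: 0% = plate neutral controls and 100% = maraviroc near 300 nM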
The depositor's hits bear a star; . = no result shown; ! = repeats disagree; [ ] = another dose, or the depositor's remark. The list is not random: actives were taken first. Their share in the collection is about 1.9%.

SMILES	N-glyco inh	Rtt109 Vps75	PglD inh	SR-BI DiI-HDL act	SR-BI DiI inh	HIV Env fusion
COC(=O)C1CN(C#N)N(c2ccc(Cl)cc2)C12c1ccccc1-c1ccccc12 (configuration not stated)	-19.1	-1.7	2.0	-127.4	127.4*	.
O=c1oc2ccccc2c(O)c1C(c1ccc([N+](=O)[O-])cc1)c1c(O)c2ccccc2oc1=O	3.1	68.2*	-89.6	-11.6	11.6	-2.5
COC(=O)[C@H]1[C@H](CO)[C@H]2Cn3c(ccc(-c4ccccc4F)c3=O)[C@@H]1N2Cc1ccccc1	.	.	2.1	.	.	.
O=C1NC(=O)C2(Cc3ccccc3N3CCCC32)C(=O)N1c1ccccc1 (configuration not stated)	-0.8	-64.4	2.0	-1.2	1.2	-23.7
COC(=O)[C@@H]1[C@@H](CO)[C@@H]2Cn3c(ccc(-c4cncnc4)c3=O)[C@H]1N2S(=O)(=O)c1ccccc1C	.	.	3.5	.	.	.
COc1ccc2c(c1OC)CN1CCc3cc4c(cc3[C@H]1C2)OCO4	0.1	1.6	0.4	-3.8	3.8	.
Cc1ccc(N2Cc3ccccc3C2=N)cc1[N+](=O)[O-]	1.3	-1.2	.	10.0	-10.0	0.9
COC1C(O)C(C)OC(OC2C(Oc3cccc4c(O)c5c(=O)oc6ccc(C)c7c(=O)oc(c34)c5c67)OC(C)C(O)C2O)C1O (configuration not stated)	42.9*	6.6	.	-4.0	4.0	20.6
CC=Cc1ccc2n(c1=O)C[C@@H]1[C@@H](CO)[C@H](C(=O)O)[C@H]2N1S(=O)(=O)c1ccccc1C (mixture of isomers)	.	.	-1.1	.	.	.
CCSc1nnc([C@@H](N)Cc2c[nH]c3ccccc23)o1	1.8	2.6	-0.2	9.0	-9.0	-28.4
O=C(Cc1ccncc1)N1CCCCN2[C@H](CO)[C@H](c3ccc(C#Cc4ccccc4F)cc3)[C@H]2C1	.	.	1.2	.	.	.
Clc1ccc(CSC(Cn2ccnc2)c2ccc(Cl)cc2Cl)cc1 (configuration not stated)	-3.3	43.9	3.5	-17.0	17.0	33.9
COc1cccc(-c2ccc([C@@H]3[C@H](CO)N4CCCCN(C(=O)Cc5ccncc5)C[C@@H]34)cc2)c1	.	.	10.6	.	.	.
CC=CC(C)=CC(C)C(=O)CC(O)CC1CC(=O)NC(=O)C1 (configuration not stated)	-7.0	.	.	.	.	23.8
CC1CC(C)(O)CC(C(O)CC2CC(=O)NC(=O)C2)C1=O (configuration not stated)	-18.8	2.5	.	2.5	-2.5	97.8*
COC1/C=C/C=C(\C)Cc2cc(O)c(Cl)c(c2)N(C)C(=O)CC(OC(=O)C(C)C)C2(C)OC2C(C)C2CC1(O)NC(=O)O2 (configuration not stated)	-13.7	2.2	.	14.8	-14.8	56.3*
O=C(Cc1ccccc1)N1C[C@@H]2[C@H](c3ccccc31)[C@@H](CO)N2Cc1ccccc1	.	.	4.8	.	.	.
C/C=C/c1ccc([C@H]2[C@@H](CO)N3CCCCN(C(=O)Cc4ccncc4)C[C@@H]23)cc1	.	.	0.0	.	.	.
C[C@]12CC[C@@H]3c4ccc(O)c(O)c4CC[C@H]3[C@@H]1CC[C@@H]2O	-0.1	131.8*	-1.5	-10.7	12.8	-1.3
CCC1CN2CCc3cc(OC)c(OC)cc3C2CC1CC1NCCc2c1[nH]c1ccc(O)cc21 (configuration not stated)	-18.1	-4.1	.	-16.1	16.1	73.0*
CCOC(=O)[C@@H]1[C@@H]2NC(=S)N(C)[C@@]1(C)Oc1ccccc12	.	.	-3.0	.	.	-22.0[16.7 µM]
CC/C(CC(c1ccccc1)c1c(O)c2ccccc2oc1=O)=N\NC(N)=S (configuration not stated)	3.8	19.5	.	-80.4	80.4*	.
Cc1ccccc1-[n+]1c(-c2ccccc2)cc(-c2ccccc2)cc1-c1ccccc1	20.9	2.3	6.2	17.8	-17.8	67.8*
CC(C)c1ccc(C(c2c(O)c3ccccc3oc2=O)c2c(O)c3ccccc3oc2=O)cc1	0.0	.	.	.	.	8.2
Clc1ccc(COC(Cn2ccnc2)c2ccc(Cl)cc2Cl)cc1 (configuration not stated)	-1.2	74.0*!	-3.3	1.3	-1.3	-3.4
SMILES	N-glyco inh	Rtt109 Vps75	PglD inh	SR-BI DiI-HDL act	SR-BI DiI inh	HIV Env fusion
C[C@H]1CC[C@H]2NCCN[C@H]2C1	1.0	56.0*	.	.	.	17.9
O=C(Nc1ccncc1)c1cccn(Cc2ccccc2)c1=O	3.3	0.4	.	-5.2	5.2	56.0*
Cc1cccc(NC(=O)CSc2nnc([C@@H](N)Cc3c[nH]c4ccccc34)o2)c1C	0.1	11.9	0.7	-20.9	20.9	55.2*
O=C(Cc1ccccn1)N1CCCCN2[C@@H](CO)[C@H](c3ccc(C#Cc4ccccc4)cc3)[C@@H]2C1	.	.	5.3	.	.	.
O=C1C(=O)c2ccccc2-c2ccccc21	-23.3	1.0	-2.2	-19.9	19.9	90.6*
Cc1cccc(C)c1-n1nnnc1C(c1cccc2ccccc12)N1CCC(n2c(=O)[nH]c3ccccc32)CC1 (configuration not stated)	-12.7	.	0.5	.	.	74.3*
CN1C(=O)C(=Cc2sc(=O)n(-c3ccccc3)c2N(C)C)C(=O)N(C)C1=O	29.3*	11.8	-10.3	-2.8	2.8	-15.4
Cc1cccc(S(=O)(=O)N2[C@@H]3c4ccc(-c5ccc(F)cc5)c(=O)n4C[C@H]2[C@H](CO)[C@H]3C(=O)O)c1	.	.	.	.	.	-1.7[16.7 µM]
O=C(O)[C@H]1[C@H](CO)[C@H]2Cn3c(ccc(C4=CCCC4)c3=O)[C@@H]1N2C(=O)Cc1ccccn1	.	.	1.2	.	.	.
COCCNC(=O)c1c(N)n(CCC(C)C)c2nc3ccccc3nc12	3.0	-132.3	3.1	29.9	-29.9	58.9*
Cc1cc(C)nc(N2Cc3ccccc3C2=N)n1	37.1*	14.2	-1.8	31.5	-31.5	-59.6
CCN(CCCl)c1cc(CN(C)C)cc(NC(=O)c2ccc(C(=O)Nc3cc(CN(C)C)cc(N(CC)CCCl)c3)cc2)c1	-19.7	-5.8	.	26.5	-26.5	88.7*
COC1CC2C=C(C)C=CC=CC(=O)NC(c3ccccc3)CC=CCCC(O)CC(=O)C2=C1O (configuration not stated)	-18.9	.	.	.	.	91.8*
NC1(C(=O)O)CCCc2ccc(N(CCCl)CCCl)cc21 (configuration not stated)	-3.2	3.4	-4.5	9.0	-9.0	.
COC(=O)[C@H]1[C@H](CO)[C@H]2Cn3c(ccc(-c4ccccc4)c3=O)[C@@H]1N2C(=O)c1ccccc1F	.	.	2.4	.	.	.
COC(=O)[C@H]1[C@H](CO)[C@H]2Cn3c(ccc(/C=C/c4ccccc4)c3=O)[C@@H]1N2C(=O)C1CC1	.	.	-1.5	.	.	.
